Assay outcomes deposited in PubChem BioAssay by several laboratories.
Hits are enriched below; roughly 4.1% of the tested compounds scored in any of these assays.
hERG rescue: hERG (human) protection from proarrhythmic block | activation (rescue from dofetilide block), less the hit threshold, % at 10 µM | AID 1511 | CHO-hERG, FluxOR thallium flux, dofetilide IC70 present | Q12809 | actives 0.51% (n = 310,000);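 active = activation above the mean of controls blocked by dofetilide plus 5 SD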;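 note: thallium influx through hERG after potassium depolarization seen as dye fluorescence rise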
KCNQ1 inh: blocks the human KCNQ1 potassium channel; CHO-K1 KCNQ1, FluxOR thallium flux fluorescence; active compounds read high; B-score at 10 µM; actives 1.3% (n = 310,000); AID 2642;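 active = compounds whose thallium flux B-score, printed positive for inhibition, exceeds three library SD while starting fluorescence stays within three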;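 note: channel opened by potassium depolarization with thallium stimulus after 20 min compound exposure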
Target sequence (P51787 whole entry, looked up): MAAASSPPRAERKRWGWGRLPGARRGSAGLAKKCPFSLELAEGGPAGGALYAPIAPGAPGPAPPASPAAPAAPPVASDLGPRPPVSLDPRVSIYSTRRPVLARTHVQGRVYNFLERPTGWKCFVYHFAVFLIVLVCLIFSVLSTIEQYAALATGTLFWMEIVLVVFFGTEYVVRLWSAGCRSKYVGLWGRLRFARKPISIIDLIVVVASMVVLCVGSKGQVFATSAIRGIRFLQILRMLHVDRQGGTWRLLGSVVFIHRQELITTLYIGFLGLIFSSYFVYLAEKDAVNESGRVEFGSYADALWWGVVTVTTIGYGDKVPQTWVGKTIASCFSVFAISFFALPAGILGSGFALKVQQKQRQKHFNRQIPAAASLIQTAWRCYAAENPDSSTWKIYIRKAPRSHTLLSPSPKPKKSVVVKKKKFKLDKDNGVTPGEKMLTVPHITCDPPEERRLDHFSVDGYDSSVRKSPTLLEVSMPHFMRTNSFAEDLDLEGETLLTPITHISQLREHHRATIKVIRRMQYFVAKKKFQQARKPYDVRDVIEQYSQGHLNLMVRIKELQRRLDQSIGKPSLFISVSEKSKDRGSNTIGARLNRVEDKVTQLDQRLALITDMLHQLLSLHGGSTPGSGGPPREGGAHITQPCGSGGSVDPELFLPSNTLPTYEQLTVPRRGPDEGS
KCNK3 inh: human KCNK3 channel inhibition, primary screen; O14649; CHO-KCNK3 thallium flux, FluxOR fluorescence; active compounds read low; B-score at 10 µM; actives 0.84% (n = 340,000);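 active = B-score under library mean minus 4 SD, starting fluorescence ratio at most library mean plus 5 SD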;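 note: more negative B-score means stronger inhibition of thallium flux through KCNK3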
KCNQ1 act: potentiates or activates the human KCNQ1 potassium channel | actives 0.35% (n = 310,000) | CHO-K1 KCNQ1, thallium flux FluxOR fluorescence; active compounds read high | B-score at 10 µM;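 active = fluorescence ratio B-score, a plate-corrected score, at least three library SD, with initial intensity B-score within 5 SD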
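assay system = KCNQ1-transfected CHO-K1 cells | medium = assay buffer with matched DMSO | probe or stimulus = depolarizing K+/Tl+ stimulus, K2SO4 and Tl2SO4 each 12.5 mM in 5x stock | dosing = single dose | incubation = dye 90 min, compound 20 min, room temperature | detection = kinetic FluxOR fluorescence, 10 s baseline plus 110 s post-stimulus | evaluation = ratio B score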
Cl transport mod: KCC2 (human) Cl- transport modulation. KCC2 cells, thallium flux FluoZin-2 fluorescence. B-score of Tl+ flux slope (higher = more flux/activation; lower = inhibition) at 10 µM. actives 2.2% (n = 190,000);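 active = thallium flux slope and its plate-corrected score both differing from the plate sample mean at a set confidence after two filtering rounds, in either direction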;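 note: slope of fluorescence scaled to starting intensity during 10 to 20 s after thallium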
KCNK9 inh: human KCNK9 channel inhibition; actives 1.2% (n = 310,000); HEK293 KCNK9, FluxOR thallium flux fluorescence; active compounds read low; B-score at 10 µM;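 active = ratio B-score over 3 SD below the library mean, with starting fluorescence within 5 SD of its mean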;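 note: negative B-score means less thallium flux so channel inhibition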
KCC2 secondary: confirmation of human KCC2 transport modulators; shares compounds with Cl transport mod; HEK293-KCC2, thallium flux, FluoZin2 fluorescence; active compounds read high; normalised thallium flux (F/F0 slope) at 10 µM; actives 15% (n = 3,700); AID 1713;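 active = thallium flux slope above the same plate's solvent-only control mean plus 3 SD; inconclusive = the two replicate wells disagree; inactive = no significant difference from solvent-only control wells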
KCC2 bumet counter: thallium flux despite bumetanide block in KCC2 cells, secondary assay 3; shares compounds with Cl transport mod; HEK293-KCC2 + bumetanide/ouabain, thallium flux FluoZin2; active compounds read high; normalized thallium flux at 10 µM; actives 49% (n = 3,700);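 active = thallium entry rate above the same plate's blocked-transporter control wells by more than 3 SD; inconclusive = the two repeat wells disagree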;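 note: raw slope of fluorescence over initial fluorescence between 10 and 20 s after thallium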
KCC2 secondary2: confirmation of human KCC2 transport modulators | shares compounds with Cl transport mod | HEK293-KCC2, thallium flux FluoZin2 fluorescence; actives lie on both sides; F/F0 rise rate, 10–20 s post-thallium | normalized thallium flux at 10 µM | actives 23% (n = 3,700) | AID 1715;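 active = thallium flux slope more than 3 SD above or below the plate's solvent-only control mean, mostly below; inconclusive = the two repeat wells disagreed; inactive = no significant shift from solvent-only controls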;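 note: raw slope with 0.1% DMSO as baseline and bumetanide as block control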
HEK293 Tl flux: acts in parental HEK cells, KCC2 counter-screen; HEK293 parental cells, thallium flux FluoZin2, ouabain; baseline-ratio fluorescence slope, 10–20 s after thallium; shares compounds with Cl transport mod; thallium flux rate (normalised fluorescence) at 10 µM; actives 46% (n = 3,700);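 active = thallium flux rate significantly above the same plate's solvent-only control wells, beyond their mean plus 3 SD; inconclusive = the two replicate wells gave conflicting results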
KCC2 retest ouab: KCC2 (human) modulation, ouabain retest | AID 1717 | actives 48% (n = 3,700) | raw Tl+ flux slope (below DMSO = inhibition, above = activation) at 10 µM | HEK293-KCC2, thallium flux FluoZin2 fluorescence; bidirectional: low = inhibitor, high = activator | shares compounds with Cl transport mod;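 active = thallium flux slope beyond 3 SD from same-plate DMSO control mean in most replicates, usually higher, sometimes lower; inconclusive = repeat tests gave conflicting results; inactive = no significant difference from controls in most replicates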;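 note: slope of initial-normalized fluorescence between seconds 10 and 20 after thallium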
HEK counter2: acts in parental HEK cells, second KCC2 counter-screen. HEK293 parental, thallium flux FluoZin-2 fluorescence slope. shares compounds with Cl transport mod. AID 1718. thallium flux slope at 10 µM. actives 33% (n = 3,700);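 active = thallium flux slope above the same plate's solvent-control mean plus 3 SD in both duplicate wells; inconclusive = duplicate wells that disagreed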;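 note: run without ouabain in cells lacking the KCC2 cotransporter; slope of fluorescence scaled to its starting value between 10 and 20 s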
Numbers without * were called inactive; i = inactive; ? = inconclusive; / = not tested or not shown; ! = not confirmed by another sample.

SMILES	hERG rescue	KCNQ1 inh	KCNK3 inh	KCNQ1 act	Cl transport mod	KCNK9 inh	KCC2 secondary	KCC2 bumet counter	KCC2 secondary2	HEK293 Tl flux	KCC2 retest ouab	HEK counter2
O=C(COc1ccc2ccc(=O)oc2c1)NCCc1c[nH]c2ccc(F)cc12	-7	i	i	i	/	i	/	/	/	/	/	/
Cn1c(-c2ccccc2)c(/C=N/NC(=O)c2ccc(O)cc2)c2ccccc21	-12	i	i	i	-3.4	i	/	/	/	/	/	/
CCOC(=O)c1sc2nc(Cc3ccc(Cl)cc3)[nH]c(=S)c2c1C	75*	i	i	46*	79*	i	0.025*	0.12*	0.038*	0.052*	0.076*	0.026*
O=c1[nH]c(CSc2nc3ccccc3s2)nc2cc(Cl)ccc12	-15	i	/	i	6.2*	i	0.011	0.014*	0.033	?	?	0.011
Cc1ccc(-n2cccc2/C=N/n2cnnc2)cc1Cl	-6	i	i	i	/	i	0.019	0.0046	0.027	0.0067	0.015	0.0096
O=C(Nc1nc2c(s1)CN(Cc1ccccc1)CC2)c1cccc(S(=O)(=O)N2CCc3ccccc32)c1	-11	i	i	i	3.4*	i	0.0045*	0.0015*	0.021*	0.0051*	0.013*	0.0079*
Cc1cc(=O)[nH]c(SCc2nc3ncccn3c2Br)n1	-6	i	i	i	0.037	i	/	/	/	/	/	/
Oc1c(C=Nc2ccccc2)sc2ccccc12	-4	i	i	i	2.8*	i	0.0069	0.0065	0.029	0.0069	?	0.01
Nn1c(COc2cccc(Cl)c2)nc2ccccc2c1=O	-9	i	i	i	-0.18	i	/	/	/	/	/	/
COc1ccc(N(CC(=O)NCc2ccccc2OC)S(=O)(=O)c2c(C)nn(C)c2C)cc1	-10	i	i	i	-0.76	i	/	/	/	/	/	/
CCCN1C(=O)/C(=C\C=C2/C=CN(CC)c3ccccc32)SC1=S	-14	i	i	i	0.61	i	/	/	/	/	/	/
CCCn1c(O)c(N=Nc2ccc3ccccc3n2)c2ccccc21	-7	i	i	i	-5*	i	0.01	0.011*	0.03	0.0087*	0.021	0.011
Cc1nc(Nc2ccc3c(c2)OCCO3)c2c(C)c(C)sc2n1	-1	i	i	i	7.1*	i	0.0056	0.021*	0.039*	0.019*	0.031*	0.021*
CC(=O)Nc1ccc(C(=O)Cn2nnc3ccccc3c2=O)cc1	-10	i	i	i	/	i	/	/	/	/	/	/
O=C(NC(=S)Nc1cccnc1Cl)c1ccco1	-5	i	i	i	25*	i	0.02*	0.051*	0.04	?	0.043*	?
Cc1nc(NC(=S)Nc2ccccc2)sc1C	1	i	i	i	16*	i	0.0079	0.063*	0.05*	0.032*	0.05*	0.035*
COc1ccc(SC[C@H](CC(C)C)N2CCN(CCc3ccccc3)CCC2=O)cc1	-17	i	i	i	-4.6*	i	0.0061	0.0036	?	0.0058*	0.013*	0.0087
O=C(Nc1ccc(Cl)cc1)Nc1nnc(-c2ccncc2)s1	-11	i	i	i	0.7	i	/	/	/	/	/	/
C/C(=N\NC(=O)c1cccc([N+](=O)[O-])c1)c1ccco1	-3	i	i	i	12*	i	0.0077	0.025*	0.038	0.019*	0.029*	0.026*
Cc1ccc(OCC(O)CN2CCCC2)cc1 (stereo not drawn)	-3	i	i	i	/	i	/	/	/	/	/	/
CCOC(=O)C(NC(C)=O)(Nc1ccc(S(=O)(=O)Nc2nccs2)cc1)C(F)(F)F (stereo not drawn)	-10	i	i	i	0.24	i	/	/	/	/	/	/
O=C(Nc1cc(Br)ccc1O)C1CC(c2c(F)cccc2Cl)=NO1 (stereo not drawn)	-7	i	i	i	/	i	/	/	/	/	/	/
CCCc1cc(C(=O)Nc2sc3c(c2C#N)CCC3)no1	-7	i	i	i	6.2*	i	0.0078	0.024*	0.029	0.018*	?	0.016*
CCCCn1c(CN2CCN(c3ccc(F)cc3)CC2)nc2c1c(=O)n(C)c(=O)n2C	-9	i	i	i	0.063	i	/	/	/	/	/	/
CCOC(=O)C1C(=O)C=C(C)C(C(=O)OCC)C1c1cccc([N+](=O)[O-])c1 (stereo not drawn)	-10	i	i	i	/	i	/	/	/	/	/	/
SMILES	hERG rescue	KCNQ1 inh	KCNK3 inh	KCNQ1 act	Cl transport mod	KCNK9 inh	KCC2 secondary	KCC2 bumet counter	KCC2 secondary2	HEK293 Tl flux	KCC2 retest ouab	HEK counter2
O=C1CSC(c2ccccc2)N1c1ccc([N+](=O)[O-])cc1 (stereo not drawn)	-3	i	i	i	/	i	/	/	/	/	/	/
CC(C)CCNC(=O)COC(=O)/C=C/c1ccc2ccccc2n1	1	i	i	i	-3.9*	i	0.017	0.0053	0.024*	0.0076	0.014*	0.0098
S=C(NCCc1ccccc1)N/N=C/c1ccc(Cl)cc1	-4	i	i	i	0.46	i	/	/	/	/	/	/
CCc1c(C)sc(NC(=O)c2cc(C3CC3)on2)c1C#N	-10	i	i	i	3.7*	i	0.008	0.012*	0.029	0.011*	0.022	0.012*
CCOc1ccccc1N1C(=O)c2ccc(C(=O)Nc3cccnc3)cc2C1=O	-9	i	i	i	-4.6*	i	0.009	0.0069	0.032	0.0076	0.023	0.011
CCc1nc2sc3c(c2c(=S)[nH]1)CC(C)(C)OC3	-5	i	i	i	/	i	/	/	/	/	/	/
Cc1onc(-c2ccccc2)c1C(=O)NNC(=S)NC(=O)/C=C/c1cccs1	-11	i	i	i	6.7*	i	0.0067	0.027*	?	0.016*	0.03*	0.018*
